Assay results gathered from unrelated publications.
Lines come from different studies, so protocols differ.
Target: Mitogen-activated protein kinase kinase kinase 7 (MAP3K7, Homo sapiens, UniProt O43318)
Residues used in one study (O43318 1-606): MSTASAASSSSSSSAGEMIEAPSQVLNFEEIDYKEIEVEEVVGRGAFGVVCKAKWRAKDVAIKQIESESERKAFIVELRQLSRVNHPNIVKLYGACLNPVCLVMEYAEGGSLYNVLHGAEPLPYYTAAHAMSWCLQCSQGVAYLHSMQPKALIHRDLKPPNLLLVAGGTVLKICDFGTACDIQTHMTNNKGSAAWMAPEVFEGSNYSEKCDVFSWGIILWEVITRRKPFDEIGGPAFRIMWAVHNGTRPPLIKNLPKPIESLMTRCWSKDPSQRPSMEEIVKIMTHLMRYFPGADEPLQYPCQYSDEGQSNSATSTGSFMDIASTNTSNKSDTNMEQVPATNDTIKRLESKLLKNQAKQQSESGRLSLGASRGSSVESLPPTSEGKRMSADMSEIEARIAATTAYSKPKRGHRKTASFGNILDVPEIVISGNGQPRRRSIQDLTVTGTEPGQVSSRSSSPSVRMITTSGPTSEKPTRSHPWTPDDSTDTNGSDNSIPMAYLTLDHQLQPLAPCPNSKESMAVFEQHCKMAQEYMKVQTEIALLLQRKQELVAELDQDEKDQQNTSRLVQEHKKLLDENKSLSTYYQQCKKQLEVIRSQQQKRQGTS

Structure (SMILES) | assay | conditions | quantity | value
CC#CC(=O)N1CCC[C@H]1c1nc(-c2ccc(C(=O)Nc3ccccn3)cc2)c2c(N)nccn12 | enzyme activity, inhibitor | 1 µM | inhibition | 12%
CN1CCN(C(=O)c2ccc(NC(=O)Nc3ccc(N(C)c4ccnc(Nc5ccc(CS(C)(=O)=O)cc5)n4)cc3)cc2)CC1 | binding, competition with immobilised ligand | 1 µM | remaining binding | 25%
CS(=O)(=NC#N)c1ccccc1Nc1nc(Nc2ccc(CO)nc2)ncc1Cl (centres unmarked) | enzyme activity, inhibitor | 1 µM | remaining activity | 55.8%
Cc1cc(O)c(-c2ccc([C@@H](C)CN(C)C)cc2)c2c1[nH]c(=O)c1sccc12 | enzyme activity, inhibitor | 0.1 µM | inhibition | -18.1%
CS(=O)(=O)c1ccccc1Nc1nc(Nc2ccnc(CO)c2)ncc1Cl | enzyme activity, inhibitor | 1 µM | remaining activity | 70.7%
CCCCC(=O)Nc1ccc(-c2ccc3ncn(CCC)c(=O)c3c2)cn1 | binding, competition with immobilised ligand | 0.5 µM | remaining binding | 87%
C=CC(=O)N1CCC([C@@H]2CCNc3c(C(N)=O)c(-c4ccc(Oc5ccccc5)cc4)nn32)CC1 | enzyme activity, inhibitor | 1 µM | inhibition | 19%
C[C@H]1CC[C@H](n2c3cnccc3c3cnc(Nc4ccc5c(n4)CCN(C(=O)CO)C5)nc32)CC1 | binding, competition with immobilised ligand | 1 µM | remaining binding | 47%
